Activity calls are given as the source filed them. The rule behind the calls is not given here.
Experiments:
MDA-MB-231 [1] = assay: Effect on regrowth of depolymerized microtubule in human MDA-MB-231 cells after drug withdrawal; type: functional, cell-based; settings: TDE = time-dependent effect
In short: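 MDA-MB-231/ATCC cells on coverslips were treated at 36 µM in DMEM for 2 h at 37 °C, with nocodazole 20 µM and colchicine 5 µM as controls. Drug was then washed out with PBS and cells incubated in prewarmed DMEM at 37 °C. Cells were fixed at set time points and immunostained for α-tubulin and ninein with DAPI counterstain.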

MDA-MB-231 [2] = assay: Effect on microtubule depolymerization in human MDA-MB-231 cells at 27 uM after 2 hrs; type: functional, cell-based
In short: (§1)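 MDA-MB-231/ATCC cells grown on glass coverslips (1 × 10⁴ cells) for 24 h, then exposed to 3.6, 9, 18, 27 or 36 µM at 37 °C for 2 h. Fixed in 4% paraformaldehyde, permeabilized with Triton X-100, and immunostained for α-tubulin and ninein with DAPI counterstain. Interphase microtubule networks compared with untreated cells by confocal microscopy.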

MDA-MB-231 [3] = assay: Effect on microtubule depolymerization in human MDA-MB-231 cells at 36 uM after 2 hrs; type: functional, cell-based; in short: as §1
K562 [4] = assay: Cytotoxicity against human K562 cells; type: functional
In short: (§2)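 Tested in the NCI in vitro antitumor screening protocol across a tumor cell line panel. GI₅₀ is the concentration producing a 50% reduction in cell growth.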

MOLT-4 = assay: Cytotoxicity against human MOLT4 cells; type: functional; in short: as §2
RPMI-8226 = assay: Cytotoxicity against human RPMI8226 cells; type: functional; in short: as §2
NCI-H322M = assay: Cytotoxicity against human NCI-H322M cells; type: functional; in short: as §2
HCT-116 = assay: Cytotoxicity against human HCT116 cells; type: functional; in short: as §2
HCT-15 = assay: Cytotoxicity against human HCT15 cells; type: functional; in short: as §2
SF-268 = assay: Cytotoxicity against human SF268 cells; type: functional; in short: as §2
SNB-19 = assay: Cytotoxicity against human SNB19 cells; type: functional; in short: as §2
SK-MEL-2 = assay: Cytotoxicity against human SK-MEL2 cells; type: functional
In short: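 Tested in the NCI in vitro antitumor screening protocol against human tumour cell lines.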

SK-MEL-5 = assay: Cytotoxicity against human SK-MEL5 cells; type: functional; in short: as §2
OVCAR-5 = assay: Cytotoxicity against human OVCAR5 cells; type: functional; in short: as §2
OVCAR-8 = assay: Cytotoxicity against human OVCAR8 cells; type: functional; in short: as §2
SK-OV-3 = assay: Cytotoxicity against human SK-OV3 cells; type: functional; in short: as §2
A498 = assay: Cytotoxicity against human A498 cells; type: functional; in short: as §2
ACHN = assay: Cytotoxicity against human ACHN cells; type: functional; in short: as §2
CAKI-1 = assay: Cytotoxicity against human CAKI1 cells; type: functional; in short: as §2
NCI/ADR-RES = assay: Cytotoxicity against human NCI/ADR-RES cells; type: functional; in short: as §2
MDA-MB-231 [5] = assay: Cytotoxicity against human MDA-MB-231 cells; type: functional; in short: as §2
Hs-578T = assay: Cytotoxicity against human HS578T cells; type: functional; in short: as §2
BT-549 = assay: Cytotoxicity against human BT549 cells; type: functional; in short: as §2
T47D = assay: Cytotoxicity against human T47D cells; type: functional; in short: as §2
SNB-75 = assay: Cytotoxicity against human SNB75 cells; type: functional; in short: as §2
K562 [6] = assay: Cell cycle arrest in human K562 cells assessed as accumulation at G2/M phase at 50 uM after 24 hrs by flow cytometry; type: functional
In short: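 K-562 human leukemia cells were grown in RPMI 1640 with 10% fetal calf serum, glutamine and penicillin/streptomycin at 37 °C in 5% CO₂. Cells were exposed to compound at 50 µM for 24 h, then pelleted and PBS-washed. They were fixed in ice-cold ethanol for 30 min, treated with 1 mg/mL RNase A at 37 °C for 30 min, and stained with propidium iodide and Triton X-100 for 30 min at room temperature in the dark. Per-phase and sub-G1 percentages came from flow cytometry gating.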

MDA-MB-231 [7] = assay: Cell cycle arrest in human MDA-MB-231 cells assessed as accumulation of 2N cells at 36.0 uM after 24 hrs by flow cytometry; type: functional
MDA-MB-231 [8] = assay: Cell cycle arrest in human MDA-MB-231 cells assessed as accumulation at sub-G1 phase at 9.0 uM after 24 hrs by flow cytometry; type: functional
MDA-MB-231 [9] = assay: Cell cycle arrest in human MDA-MB-231 cells assessed as accumulation of 4N cells at 3.6 uM after 24 hrs by flow cytometry; type: functional
MDA-MB-231 [10] = assay: Cell cycle arrest in human MDA-MB-231 cells assessed as accumulation of 4N cells at 9.0 uM after 24 hrs by flow cytometry; type: functional
MDA-MB-231 [11] = assay: Cell cycle arrest in human MDA-MB-231 cells assessed as accumulation of >4N cells at 27.0 uM after 24 hrs by flow cytometry; type: functional
MDA-MB-231 [12] = assay: Cell cycle arrest in human MDA-MB-231 cells assessed as accumulation at sub-G1 phase at 9.0 uM after 72 hrs by flow cytometry; type: functional
MDA-MB-231 [13] = assay: Cell cycle arrest in human MDA-MB-231 cells assessed as accumulation of 4N cells at 3.6 uM after 72 hrs by flow cytometry; type: functional
MDA-MB-231 [14] = assay: Cell cycle arrest in human MDA-MB-231 cells assessed as accumulation of 4N cells at 18.0 uM after 72 hrs by flow cytometry; type: functional
MDA-MB-231 [15] = assay: Cell cycle arrest in human MDA-MB-231 cells assessed as accumulation of >4N cells at 3.6 uM after 72 hrs by flow cytometry; type: functional
MDA-MB-231 [16] = assay: Cell cycle arrest in human MDA-MB-231 cells assessed as accumulation of >4N cells at 18.0 uM after 72 hrs by flow cytometry; type: functional
[17] = read-out: LC50 (the source's name)

Structure (SMILES): Nc1ccccc1C#C/C=C\C#Cc1ccccc1C(F)(F)F
- Activity (MDA-MB-231 [1]): tde
- Activity (MDA-MB-231 [2]): Active
- Activity (MDA-MB-231 [3]): Active
- GI50 (K562 [4]): 1 µM
- TGI (K562 [4]): 0.845 µM
- CC50 (K562 [4]; [17]): 62.7 µM
- GI50 (MOLT-4): > 100 µM
- TGI (MOLT-4): > 100 µM
- CC50 (MOLT-4; [17]): > 100 µM
- GI50 (RPMI-8226): 0.738 µM
- TGI (RPMI-8226): > 100 µM
- CC50 (RPMI-8226; [17]): > 100 µM
- GI50 (NCI-H322M): 12.1 µM
- TGI (NCI-H322M): 27.9 µM
- CC50 (NCI-H322M; [17]): 64.4 µM
- GI50 (HCT-116): 0.423 µM
- TGI (HCT-116): 12.5 µM
- CC50 (HCT-116; [17]): 47.4 µM
- GI50 (HCT-15): 1.26 µM
- TGI (HCT-15): 11.4 µM
- CC50 (HCT-15; [17]): 51.1 µM
- GI50 (SF-268): 0.65 µM
- TGI (SF-268): 19.7 µM
- CC50 (SF-268; [17]): 64.3 µM
- GI50 (SNB-19): 11.3 µM
- TGI (SNB-19): 39.9 µM
- CC50 (SNB-19; [17]): > 100 µM
- TGI (SK-MEL-2): 26.5 µM
- CC50 (SK-MEL-2; [17]): 67.2 µM
- GI50 (SK-MEL-5): 0.541 µM
- TGI (SK-MEL-5): 15 µM
- CC50 (SK-MEL-5; [17]): 42.2 µM
- GI50 (OVCAR-5): 1.35 µM
- TGI (OVCAR-5): 7.02 µM
- CC50 (OVCAR-5; [17]): 37.5 µM
- GI50 (OVCAR-8): 0.962 µM
- TGI (OVCAR-8): 21.5 µM
- CC50 (OVCAR-8; [17]): 80.7 µM
- GI50 (SK-OV-3): 0.888 µM
- TGI (SK-OV-3): 24.7 µM
- CC50 (SK-OV-3; [17]): 98.7 µM
- GI50 (A498): 0.973 µM
- TGI (A498): 13.1 µM
- CC50 (A498; [17]): 40.7 µM
- GI50 (ACHN): 0.294 µM
- TGI (ACHN): 15.7 µM
- CC50 (ACHN; [17]): 48.3 µM
- GI50 (CAKI-1): 0.351 µM
- TGI (CAKI-1): 13.2 µM
- CC50 (CAKI-1; [17]): 38 µM
- GI50 (NCI/ADR-RES): 0.249 µM
- TGI (NCI/ADR-RES): 0.68 µM
- CC50 (NCI/ADR-RES; [17]): 28.5 µM
- GI50 (MDA-MB-231 [5]): 0.4 µM
- TGI (MDA-MB-231 [5]): 1.68 µM
- CC50 (MDA-MB-231 [5]; [17]): 36.5 µM
- GI50 (Hs-578T): 0.501 µM
- TGI (Hs-578T): 28.9 µM
- CC50 (Hs-578T; [17]): > 100 µM
- GI50 (BT-549): 0.699 µM
- TGI (BT-549): 17.3 µM
- CC50 (BT-549; [17]): 43.4 µM
- GI50 (T47D): 17 µM
- TGI (T47D): 49.6 µM
- CC50 (T47D; [17]): > 100 µM
- TGI (SNB-75): 18.8 µM
- GI50 (SNB-75; read-out: GI50): 0.0869 µM
- CC50 (SNB-75; [17]): 100 µM
- GI50 (SNB-75; read-out: pGI50 (converted)): 0.0794 µM
- Activity (K562 [6]): 73.9%
- Activity (MDA-MB-231 [7]): 10.4%
- Activity (MDA-MB-231 [8]): 23.1%
- Activity (MDA-MB-231 [9]): 35.6%
- Activity (MDA-MB-231 [10]): 33.6%
- Activity (MDA-MB-231 [11]): 35.3%
- Activity (MDA-MB-231 [12]): 53.9%
- Activity (MDA-MB-231 [13]): 19.2%
- Activity (MDA-MB-231 [14]): 17.4%
- Activity (MDA-MB-231 [15]): 10.3%
- Activity (MDA-MB-231 [16]): 13%

Source: ChEMBL document CHEMBL1149910, “2-(6-aryl-3(Z)-hexen-1,5-diynyl)anilines as a new class of potent antitubulin agents” (J Med Chem, 2008)
